# The source made the active and inactive calls. No cut-off for these calls is given here.
# Tests used:
# [1] = system: Mycobacterium tuberculosis; assay: Antimycobacterial activity against Mycobacterium tuberculosis isolate NJT210 expressing embB codon 306 CTG-ATG mutant at 37 degC after 10 to 11 days by radiometric Bactec 460TB method; type: functional
# [2] = system: Mycobacterium tuberculosis; assay: Antimycobacterial activity against rifampin, ethambutol resistant Mycobacterium tuberculosis isolate 30167 at 37 degC after 3 to 4 weeks by radiometric Bactec 460TB method; type: functional
# [3] = system: Mycobacterium tuberculosis; assay: Antimycobacterial activity against isoniazid, rifampin, ethambutol resistant Mycobacterium tuberculosis isolate NJT5310 expressing embB codon 306 ATG mutant at 37 degC after 3 to 4 weeks by radiometric Bactec 460TB method; type: functional
# [4] = system: Mycobacterium tuberculosis; assay: Antimycobacterial activity against Mycobacterium tuberculosis isolate NJT210 expressing embB codon 306 ATC-ATG mutant at 37 degC after 10 to 11 days by radiometric Bactec 460TB method; type: functional
# [5] = system: Mycobacterium tuberculosis; assay: Antimycobacterial activity against isoniazid, rifampin, ethambutol resistant Mycobacterium tuberculosis isolate NJT5310 expressing embB codon 306 ATG-CTG mutant at 37 degC after 3 to 4 weeks by radiometric Bactec 460TB method; type: functional
# [6] = system: Mycobacterium tuberculosis; assay: Antimycobacterial activity against rifampin, ethambutol resistant Mycobacterium tuberculosis isolate 5041 at 37 degC after 3 to 4 weeks by radiometric Bactec 460TB method; type: functional
# [7] = system: Mycobacterium tuberculosis; assay: Antimycobacterial activity against isoniazid, rifampin, ethambutol resistant Mycobacterium tuberculosis isolate NJT5310 expressing embB codon 306 ATG-ATC mutant at 37 degC after 3 to 4 weeks by radiometric Bactec 460TB method; type: functional
# [8] = system: Mycobacterium tuberculosis; assay: Antimycobacterial activity against ethambutol resistant Mycobacterium tuberculosis isolate NJT210EMB-R-C1 assessed as bacterial colony formation at 37 degC after 10 to 11 days by radiometric Bactec 460TB method; type: functional
# [9] = system: Mycobacterium tuberculosis; assay: Antimycobacterial activity against Mycobacterium tuberculosis isolate NJT210 expressing embB codon 306 ATA mutant at 37 degC after 10 to 11 days by radiometric Bactec 460TB method; type: functional
# [10] = system: Mycobacterium tuberculosis; assay: Antimycobacterial activity against ethambutol resistant Mycobacterium tuberculosis isolate NJT210EMB-R-C2 assessed as bacterial colony formation at 37 degC after 10 to 11 days by radiometric Bactec 460TB method; type: functional
# [11] = system: Mycobacterium tuberculosis; assay: Antimycobacterial activity against Mycobacterium tuberculosis isolate NJT210 expressing embB codon 306 ATC mutant at 37 degC after 10 to 11 days by radiometric Bactec 460TB method; type: functional
# [12] = system: Mycobacterium tuberculosis; assay: Antimycobacterial activity against Mycobacterium tuberculosis isolate NJT210 expressing embB codon 306 GTG mutant at 37 degC after 10 to 11 days by radiometric Bactec 460TB method; type: functional
# [13] = system: Mycobacterium tuberculosis; assay: Antimycobacterial activity against rifampin, ethambutol resistant Mycobacterium tuberculosis isolate A2558 at 37 degC after 3 to 4 weeks by radiometric Bactec 460TB method; type: functional
# [14] = system: Mycobacterium tuberculosis; assay: Antimycobacterial activity against isoniazid, rifampin, ethambutol resistant Mycobacterium tuberculosis isolate 5310 at 37 degC after 3 to 4 weeks by radiometric Bactec 460TB method; type: functional
# [15] = system: Mycobacterium tuberculosis; assay: Antimycobacterial activity against Mycobacterium tuberculosis isolate NJT210 expressing embB codon 306 CTG mutant at 37 degC after 10 to 11 days by radiometric Bactec 460TB method; type: functional
# [16] = system: Mycobacterium tuberculosis; assay: Antimycobacterial activity against isoniazid, rifampin, ethambutol resistant Mycobacterium tuberculosis isolate NJT5310 expressing embB codon 306 ATG-ATA mutant at 37 degC after 3 to 4 weeks by radiometric Bactec 460TB method; type: functional
# [17] = system: Mycobacterium tuberculosis; assay: Antimycobacterial activity against ethambutol resistant Mycobacterium tuberculosis isolate NJT210EMB-R-C3 assessed as bacterial colony formation at 37 degC after 10 to 11 days by radiometric Bactec 460TB method; type: functional
# [18] = system: Mycobacterium tuberculosis; assay: Antimycobacterial activity against isoniazid, rifampin, ethambutol resistant Mycobacterium tuberculosis isolate NJT5310 expressing embB codon 306 ATG-GTG mutant at 37 degC after 3 to 4 weeks by radiometric Bactec 460TB method; type: functional
# [19] = system: Mycobacterium tuberculosis; assay: Antimycobacterial activity against rifampin, ethambutol resistant Mycobacterium tuberculosis isolate NJT30167 expressing embB codon 306 ATG mutant at 37 degC after 3 to 4 weeks by radiometric Bactec 460TB method; type: functional
# [20] = system: Mycobacterium tuberculosis; assay: Antimycobacterial activity against Mycobacterium tuberculosis isolate NJT210 expressing embB codon 306 CTG mutant assessed as bacterial growth rate at 0.04 ug/ml by radiometric Bactec 460TB method; type: functional, organism-based
# Method in brief: (§1)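 Sub-MIC growth curves in Bactec 12B vials with isoniazid (strain 210 vs NJT210CTG also rifampin) at several sub-MIC levels. The daily growth index was followed. No-drug controls were inoculated at 1:100 dilution. Values are means and standard deviations of three independent experiments.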
# [21] = system: Mycobacterium tuberculosis; assay: Antimycobacterial activity against Mycobacterium tuberculosis isolate NJT210 expressing embB codon 306 CTG mutant assessed as bacterial growth rate at 0.03 ug/ml by radiometric Bactec 460TB method; type: functional, organism-based; method in brief: as §1
# [22] = system: Mycobacterium tuberculosis; assay: Antimycobacterial activity against ethambutol-susceptible and rifampin-resistant Mycobacterium tuberculosis isolate NJT30167 expressing embB codon 306 ATG assessed as bacterial growth rate at sub MIC compound concentration by radiometric Bactec 460TB method; type: functional, organism-based; method in brief: as §1
Structure (SMILES),MIC [1],MIC [2],MIC [3],MIC [4],MIC [5],MIC [7],MIC [8],MIC [9],MIC [10],MIC [11],MIC [12],MIC [14],MIC [15],MIC [16],MIC [17],MIC [18],MIC [19],Activity [20],also measured
CC[C@@H](CO)NCCN[C@@H](CC)CO [ETHAMBUTOL],2 µg/mL,20 µg/mL,3 µg/mL,2 µg/mL,20 µg/mL,16 µg/mL,14 µg/mL,7 µg/mL,14 µg/mL,7 µg/mL,14 µg/mL,28 µg/mL,8.5 µg/mL,16 µg/mL,8 µg/mL,28 µg/mL,3 µg/mL,–,MIC [6]: 8 µg/mL; MIC [13]: 5 µg/mL
CO[C@H]1/C=C/O[C@@]2(C)Oc3c(C)c(O)c4c(O)c(c(/C=N/N5CCN(C)CC5)c(O)c4c3C2=O)NC(=O)/C(C)=C\C=C\[C@H](C)[C@H](O)[C@@H](C)[C@@H](O)[C@@H](C)[C@H](OC(C)=O)[C@@H]1C [RIFAMPIN],0.05 µg/mL,> 240 µg/mL,>240 µg/mL,0.05 µg/mL,>240 µg/mL,>240 µg/mL,0.05 µg/mL,0.05 µg/mL,0.05 µg/mL,0.05 µg/mL,0.05 µg/mL,> 240 µg/mL,0.05 µg/mL,>240 µg/mL,0.05 µg/mL,>240 µg/mL,>240 µg/mL,inactive,–
NNC(=O)c1ccncc1 [ISONIAZID],0.05 µg/mL,0.07 µg/mL,2.5 µg/mL,0.05 µg/mL,2.5 µg/mL,2.5 µg/mL,0.05 µg/mL,0.05 µg/mL,0.05 µg/mL,0.05 µg/mL,0.05 µg/mL,2.5 µg/mL,0.05 µg/mL,2.5 µg/mL,0.05 µg/mL,2.5 µg/mL,0.07 µg/mL,inactive,Activity [21]: inactive; Activity [22]: Active

# Reference: ChEMBL document CHEMBL1275420, “Transfer of embB codon 306 mutations into clinical Mycobacterium tuberculosis strains alters susceptibility to ethambutol, isoniazid, and rifampin” (2008)
